According to ChEMBL document CHEMBL1121826, “Relation of conformation to antitumor activity of platinum(II) complexes of 1,2-cyclohexanediamine and 2-(aminomethyl)cyclohexylamine isomers against leukemia P388” (J Med Chem, 1981):
“And” between values parts separate entries of the source, which are not always exact repeats. Equal values may be shown once.

Key:
[1] = Therapeutic index was determined against leukemia P388 cells in mice; assay type: cell-based; conditions: mouse
Procedure, shortened: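 CDF1 mice implanted ip with 10^6 P388 cells on day 0 and dosed ip on days 1 and 5 (saline, or saline plus Tween 80 suspension if insoluble); 6 treated and 10 control mice. % T/C from median survival. TI is optimal dose divided by MED (lowest dose giving % T/C above 120), per the NCI platinum analogue protocol.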

[2] = system: P388; assay: Antitumor activity against leukemia P388 in CDF1 mice; assay type: functional, cell-based; conditions: Mus musculus
Procedure, shortened: (§1)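 CDF1 [(BALB/c × DBA/2)F1] mice given 10^6 P388 cells ip on day 0; treatment ip on days 1 and 5; insoluble complexes suspended in physiological saline with a few drops of Tween 80. Groups of 6 treated and 10 control mice. Median survival of treated (T) and control (C) groups calculated; activity expressed as % T/C.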

[3] = system: P388; assay: Toxic dose against leukemia P388 in CDF1 mice; assay type: functional, cell-based; conditions: Mus musculus; procedure, shortened: as §1
[4] = system: P388; assay: Optimal dose against leukemia P388 in CDF1 mice; assay type: functional, cell-based; conditions: Mus musculus; procedure, shortened: as §1
[5] = system: P388; assay: Minimum effective dose (MED) against leukemia P388 in CDF1 mice; assay type: functional, cell-based; conditions: Mus musculus
Procedure, shortened: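 P388 model in CDF1 mice: 10^6 cells ip on day 0, ip dosing on days 1 and 5; 6 treated and 10 control mice per group. Median survival days give % T/C. MED is the lowest dose at which % T/C exceeded 120.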

Row | Substance | TI [1] | other results
1 | 0-Hexyl-1,3-diamine-platinum 2,2-dichloride [listing 1 of 2 here] | 4 | 
2 | 0-Hexyl-1,3-diamine-platinum 2,2-dichloride [listing 2 of 2 here] |  | T/C [2]: 206% and 127%; Toxic dose [3]: 12.5 mg/kg; Optimal dose [4]: 6.25 mg/kg; MED [5]: 1.56 mg/kg
3 | CISPLATIN [listing 1 of 2 here] | 4 | 
4 | CISPLATIN [listing 2 of 2 here] |  | T/C [2]: 230% (2×) and 134% (2×); Toxic dose [3]: 12.5 mg/kg; Optimal dose [4]: 3.12 mg/kg; MED [5]: 0.78 mg/kg
5 | amcha (cis-d)-2-(aminomethyl)cyclohexylamine platinum (II) complex [listing 1 of 5 here] | >= 16 | 
6 | amcha (cis-d)-2-(aminomethyl)cyclohexylamine platinum (II) complex [listing 2 of 5 here] | 32 | 
7 | amcha (cis-d)-2-(aminomethyl)cyclohexylamine platinum (II) complex [listing 3 of 5 here] | >= 4 | 
8 | amcha (cis-d)-2-(aminomethyl)cyclohexylamine platinum (II) complex [listing 4 of 5 here] | 16 | 
9 | amcha (cis-d)-2-(aminomethyl)cyclohexylamine platinum (II) complex [listing 5 of 5 here] |  | T/C [2]: 160% [middle of 8 runs]; MED [5]: < 0.39 mg/kg
10 | amcha (cis-l)-2-(aminomethyl)cyclohexylamine platinum (II) complex [listing 1 of 6 here] | >= 32 | 
11 | amcha (cis-l)-2-(aminomethyl)cyclohexylamine platinum (II) complex [listing 2 of 6 here] | 32 | 
12 | amcha (cis-l)-2-(aminomethyl)cyclohexylamine platinum (II) complex [listing 3 of 6 here] | > 16 | 
13 | amcha (cis-l)-2-(aminomethyl)cyclohexylamine platinum (II) complex [listing 4 of 6 here] | > 8 | 
14 | amcha (cis-l)-2-(aminomethyl)cyclohexylamine platinum (II) complex [listing 5 of 6 here] | 8 | 
15 | amcha (cis-l)-2-(aminomethyl)cyclohexylamine platinum (II) complex [listing 6 of 6 here] |  | T/C [2]: 148% [middle of 11 runs]; MED [5]: < 0.78 mg kg-1 (3×) and < 1.56 mg kg-1 and 0.78 mg kg-1
16 | amcha (trans-d)-2-(aminomethyl)cyclohexylamine platinum (II) complex [listing 1 of 5 here] | 16 | 
17 | amcha (trans-d)-2-(aminomethyl)cyclohexylamine platinum (II) complex [listing 2 of 5 here] | 64 | 
18 | amcha (trans-d)-2-(aminomethyl)cyclohexylamine platinum (II) complex [listing 3 of 5 here] | >= 64 | 
19 | amcha (trans-d)-2-(aminomethyl)cyclohexylamine platinum (II) complex [listing 4 of 5 here] | >= 16 | 
20 | amcha (trans-d)-2-(aminomethyl)cyclohexylamine platinum (II) complex [listing 5 of 5 here] |  | T/C [2]: 160% [middle of 8 runs]; Toxic dose [3]: 100 mg kg-1 and > 100 mg kg-1 (2×) and > 200 mg kg-1; MED [5]: < 0.78 mg/kg

Row | Substance | TI [1] | other results
21 | amcha (trans-l)-2-(aminomethyl)cyclohexylamine platinum (II) complex [listing 1 of 4 here] | 4 | 
22 | amcha (trans-l)-2-(aminomethyl)cyclohexylamine platinum (II) complex [listing 2 of 4 here] | 16 | 
23 | amcha (trans-l)-2-(aminomethyl)cyclohexylamine platinum (II) complex [listing 3 of 4 here] | >= 16 | 
24 | amcha (trans-l)-2-(aminomethyl)cyclohexylamine platinum (II) complex [listing 4 of 4 here] |  | T/C [2]: 158% [middle of 10 runs]; Optimal dose [4]: 12.5 mg kg-1 (3×) and 25 mg kg-1 and > 25 mg kg-1
25 | dach (cis)-1,2-cyclohexanediamine platinum (II) complex [listing 1 of 4 here] | >= 8 | 
26 | dach (cis)-1,2-cyclohexanediamine platinum (II) complex [listing 2 of 4 here] | 4 | 
27 | dach (cis)-1,2-cyclohexanediamine platinum (II) complex [listing 3 of 4 here] | 16 | 
28 | dach (cis)-1,2-cyclohexanediamine platinum (II) complex [listing 4 of 4 here] |  | T/C [2]: 144% [middle of 10 runs]; Optimal dose [4]: 25 mg kg-1 (4×) and 12.5 mg kg-1
29 | dach (trans-d)-1,2-cyclohexanediamine platinum (II) complex [listing 1 of 5 here] | 8 | 
30 | dach (trans-d)-1,2-cyclohexanediamine platinum (II) complex [listing 2 of 5 here] | 16 | 
31 | dach (trans-d)-1,2-cyclohexanediamine platinum (II) complex [listing 3 of 5 here] | 13 | 
32 | dach (trans-d)-1,2-cyclohexanediamine platinum (II) complex [listing 4 of 5 here] | >= 8 | 
33 | dach (trans-d)-1,2-cyclohexanediamine platinum (II) complex [listing 5 of 5 here] |  | T/C [2]: 151% [middle of 12 runs]
34 | dach (trans-l)1,2-cyclohexanediamine platinum (II) complex [listing 1 of 2 here] | >= 4 | 
35 | dach (trans-l)1,2-cyclohexanediamine platinum (II) complex [listing 2 of 2 here] |  | Toxic dose [3]: 25 mg/kg; Optimal dose [4]: 6.25 mg/kg; MED [5]: < 1.56 mg/kg
36 | dach (trans-l)-1,2-cyclohexanediamine platinum (II) complex [listing 1 of 4 here] | >= 16 | 
37 | dach (trans-l)-1,2-cyclohexanediamine platinum (II) complex [listing 2 of 4 here] | 8 | 
38 | dach (trans-l)-1,2-cyclohexanediamine platinum (II) complex [listing 3 of 4 here] | 4 | 
39 | dach (trans-l)-1,2-cyclohexanediamine platinum (II) complex [listing 4 of 4 here] |  | T/C [2]: 182% [middle of 10 runs]
